What was measured:
Assay type in all cases: functional
Details in all cases: read-out: ID50 (the source's name)
JAR [1] = test: The compound along with CPG2 was tested for cytotoxicity against human JAR, choriocarcinoma cell line.
Method in brief: (§1)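 JAR and LS174T cells (5×10^4 mL⁻¹, DMEM) exposed to prodrug at 0.5-800 μM, freshly made and adjusted to pH 7.4. Dosing was repeated at the same concentration three times, 24 h apart. CPG2 at 6 units mL⁻¹ final was added with each dose to generate active drug in situ. Duplicates. Viability was counted by hemocytometer 24 h after the last dose, relative to untreated controls.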

JAR [2] = test: The compound was tested for cytotoxicity against human JAR, choriocarcinoma cell line.
Method in brief: (§2)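 JAR and LS174T cells (5×10^4 mL⁻¹, DMEM) exposed to compound at 0.5-800 μM, with no enzyme added. Solutions were freshly made and adjusted to pH 7.4. Dosing was repeated at the same concentration three times, 24 h apart. Duplicates. Viability was counted by hemocytometer 24 h after the last dose, relative to untreated controls.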

LS174T [3] = test: The compound along with CPG2 was tested for cytotoxicity against human LS174T,colorectal cell line.; method in brief: as §1
LS174T [4] = test: The compound was tested for cytotoxicity against human LS174T,colorectal cell line.; method in brief: as §2

Compound `O=C(O)CCC(NC(=O)c1ccc(N(CCCl)CCCl)cc1)C(=O)O` (configuration not stated) has an IC50 (JAR [1]) of 8 µM, an IC50 (JAR [2]) of over 800 µM and an IC50 (LS174T [3]) of 25 µM. For the same compound, the IC50 (LS174T [4]) was over 800 µM.
Work on `CS(=O)(=O)OCCN(CCOS(C)(=O)=O)c1ccc(C(=O)NC(CCC(=O)O)C(=O)O)cc1` (configuration not stated) yielded an IC50 (JAR [1]) of 60 µM, an IC50 (JAR [2]) of over 800 µM and an IC50 (LS174T [3]) of 65 µM. It also gave an IC50 (LS174T [4]) of 800 µM.
For `CS(=O)(=O)OCCN(CCCl)c1ccc(C(=O)NC(CCC(=O)O)C(=O)O)cc1` (configuration not stated), the IC50 (JAR [1]) was 10 µM, the IC50 (JAR [2]) was 630 µM and the IC50 (LS174T [3]) was 10 µM. It also gave an IC50 (LS174T [4]) of 285 µM.

Reference: ChEMBL document CHEMBL1124826, “Novel prodrugs which are activated to cytotoxic alkylating agents by carboxypeptidase G2” (1990)
